Measurements: publication PMC3683132 (ACS chemical biology, 2013)

What was measured:
[1] = tested on: insulin receptor (IR) pre-mRNA alternative splicing; assay: IR splicing assay; format: cell-based; conditions: 50 µM, DM1 cell model
[2] = tested on: (CUG)960 foci in HeLa cells transfected with DMPK-CUG960 and GFP-MBNL1; assay: FISH / confocal microscopy of ribonuclear foci in fixed DM1 cell model; format: cell-based; conditions: 50 µM, 48 h
Procedure, shortened: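 HeLa cells (ca. 120,000/well, on coverslips) were co-transfected next day at 70–80% confluence with 500 ng DMPK–CUG960 (or CUG0 control) and 500 ng GFP-MBNL1 plasmids using Lipofectamine. After 4 h the medium was changed and test compound added (20–100 µM) for two days; 50 µM spermine served as the control compound. Cells were fixed (4% PFA), permeabilized and probed with Cy3-(CAG)10 for 2 h at 37 °C. Nuclei were stained with TO-PRO-3 and scored by confocal microscopy; results are mean ± standard error of ≥3 independent experiments with two-tailed p-values.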

NCCCNCCCCNCCCN [spermine, reference compound]
effect on the IR mis-splicing [1]: no effect
effect on (CUG)960 foci [2]: no effect
